Measured values published in article PMC6893910 (ACS chemical biology, 2019).
“Also recorded” adds a separate entry of the source.

Experiments:
[1] = system: acetylation level of α-tubulin; test: Acetyl-α-tubulin; format: cell-based; settings: HEK 293T cells, 6 hrs
Summary of the method: (§1)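 HEK 293T cells were treated with test compound for 6 hrs. Acetyl-α-tubulin (K40) and acetyl-histone H3 were both detected by immunoblot of the treated cells.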

SIRT3 = molecular target: T1, SIRT3 (Homo sapiens, UniProt Q9NTG7); test: In vitro selectivity assay with acyl-H3K9 peptide, SIRT3; format: biochemical; settings: at 100 μM
T1 sequence (Q9NTG7 1-399): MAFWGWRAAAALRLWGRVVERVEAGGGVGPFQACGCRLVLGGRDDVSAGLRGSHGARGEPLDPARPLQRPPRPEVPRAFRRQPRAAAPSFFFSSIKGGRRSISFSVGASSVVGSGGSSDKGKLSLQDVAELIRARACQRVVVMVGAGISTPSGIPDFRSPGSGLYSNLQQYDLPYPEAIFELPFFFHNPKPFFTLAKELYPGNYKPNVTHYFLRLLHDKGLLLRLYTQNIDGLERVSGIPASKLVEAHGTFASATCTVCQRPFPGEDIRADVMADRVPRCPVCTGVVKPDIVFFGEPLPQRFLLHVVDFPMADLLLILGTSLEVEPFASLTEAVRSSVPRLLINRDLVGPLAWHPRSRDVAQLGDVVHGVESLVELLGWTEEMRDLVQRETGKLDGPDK

HDAC11 [2] = molecular target: T2, HDAC11 (Homo sapiens, UniProt Q96DB2); test: HPLC-based HDAC11 assay with myristoyl-H3K9 peptide; format: biochemical
T2 sequence (Q96DB2 1-347): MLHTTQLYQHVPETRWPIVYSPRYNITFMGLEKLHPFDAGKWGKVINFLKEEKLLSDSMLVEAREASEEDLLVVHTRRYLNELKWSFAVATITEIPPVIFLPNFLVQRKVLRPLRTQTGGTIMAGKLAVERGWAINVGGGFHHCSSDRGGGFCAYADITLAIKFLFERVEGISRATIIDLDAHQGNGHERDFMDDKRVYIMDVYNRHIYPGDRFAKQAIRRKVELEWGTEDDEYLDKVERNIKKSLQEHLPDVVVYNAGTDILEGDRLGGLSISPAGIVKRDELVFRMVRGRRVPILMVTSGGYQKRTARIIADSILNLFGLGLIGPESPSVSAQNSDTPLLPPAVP

[3] = LC-MS based detection of compound in cell lysate; format: in vitro ADME; settings: LC-MS based assay
SIRT2 = molecular target: T3, SIRT2 (Homo sapiens, UniProt Q8IXJ6); test: In vitro selectivity assay with acyl-H3K9 peptide, SIRT2; format: biochemical; settings: at 100 μM
T3 sequence (Q8IXJ6 1-389): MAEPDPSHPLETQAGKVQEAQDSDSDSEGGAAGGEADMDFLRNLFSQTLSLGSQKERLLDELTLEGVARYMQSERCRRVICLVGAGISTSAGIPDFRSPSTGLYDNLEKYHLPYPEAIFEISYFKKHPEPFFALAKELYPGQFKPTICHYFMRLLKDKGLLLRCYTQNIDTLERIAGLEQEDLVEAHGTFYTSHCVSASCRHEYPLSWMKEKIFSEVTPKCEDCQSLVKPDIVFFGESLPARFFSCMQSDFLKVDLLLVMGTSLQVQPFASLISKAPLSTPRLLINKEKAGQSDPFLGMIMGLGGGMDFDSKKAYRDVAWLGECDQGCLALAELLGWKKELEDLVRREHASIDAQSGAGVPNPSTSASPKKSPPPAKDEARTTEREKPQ

[4] = system: acetylation level of histone H3; test: Acetyl-histone H3 immunoblot in HEK 293T cells; format: cell-based; settings: 6 hrs
Summary of the method: as §1

HDAC8 = molecular target: T4, HDAC8 (Homo sapiens, UniProt Q9BY41); test: In vitro selectivity assay with acyl-H3K9 peptide, HDAC8; format: biochemical; settings: at 100 μM
T4 sequence (Q9BY41 1-377): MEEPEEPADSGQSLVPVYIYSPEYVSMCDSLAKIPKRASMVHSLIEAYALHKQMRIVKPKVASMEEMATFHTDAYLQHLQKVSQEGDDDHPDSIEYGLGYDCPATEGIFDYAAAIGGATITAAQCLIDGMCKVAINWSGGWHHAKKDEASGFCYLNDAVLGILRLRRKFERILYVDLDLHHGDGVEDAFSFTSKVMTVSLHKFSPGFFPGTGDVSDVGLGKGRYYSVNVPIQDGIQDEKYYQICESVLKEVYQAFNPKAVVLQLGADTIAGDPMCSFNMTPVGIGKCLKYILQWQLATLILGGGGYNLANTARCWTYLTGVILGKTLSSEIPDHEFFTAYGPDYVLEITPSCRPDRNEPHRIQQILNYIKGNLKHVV

HDAC4 = HDAC4 (Homo sapiens, UniProt P56524); test: In vitro selectivity assay with acyl-H3K9 peptide, HDAC4; format: biochemical; settings: at 100 μM
Sequence of HDAC4 (P56524 whole entry, species assumed): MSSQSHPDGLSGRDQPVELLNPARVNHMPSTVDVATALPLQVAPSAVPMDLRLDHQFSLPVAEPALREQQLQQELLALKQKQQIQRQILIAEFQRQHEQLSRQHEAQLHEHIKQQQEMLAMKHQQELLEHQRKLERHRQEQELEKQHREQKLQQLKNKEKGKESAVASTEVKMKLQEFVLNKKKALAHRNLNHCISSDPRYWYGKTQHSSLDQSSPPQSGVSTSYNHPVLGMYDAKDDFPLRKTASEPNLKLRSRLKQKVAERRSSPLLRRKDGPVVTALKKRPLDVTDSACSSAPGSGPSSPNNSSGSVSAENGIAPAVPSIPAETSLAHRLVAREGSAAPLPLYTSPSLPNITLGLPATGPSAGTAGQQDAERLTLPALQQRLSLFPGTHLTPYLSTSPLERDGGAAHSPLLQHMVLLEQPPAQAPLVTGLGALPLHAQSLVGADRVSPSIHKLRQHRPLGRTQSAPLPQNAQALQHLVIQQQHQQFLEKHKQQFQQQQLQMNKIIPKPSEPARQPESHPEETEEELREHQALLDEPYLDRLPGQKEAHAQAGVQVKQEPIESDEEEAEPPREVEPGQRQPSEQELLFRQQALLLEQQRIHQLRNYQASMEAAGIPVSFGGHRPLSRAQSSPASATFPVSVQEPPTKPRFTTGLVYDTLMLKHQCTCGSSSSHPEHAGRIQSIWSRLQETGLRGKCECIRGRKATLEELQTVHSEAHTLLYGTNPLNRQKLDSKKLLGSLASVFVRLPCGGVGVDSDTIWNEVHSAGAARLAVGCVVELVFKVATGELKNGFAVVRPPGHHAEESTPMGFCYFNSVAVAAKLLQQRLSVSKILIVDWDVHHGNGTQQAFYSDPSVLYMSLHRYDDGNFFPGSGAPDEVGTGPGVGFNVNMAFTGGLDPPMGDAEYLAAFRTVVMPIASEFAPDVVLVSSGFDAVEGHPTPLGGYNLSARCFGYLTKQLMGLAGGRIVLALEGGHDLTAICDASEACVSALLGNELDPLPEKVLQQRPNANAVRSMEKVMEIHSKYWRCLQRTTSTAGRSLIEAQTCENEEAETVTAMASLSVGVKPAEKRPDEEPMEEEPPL

HDAC1 = HDAC1 (Homo sapiens, UniProt Q13547); test: In vitro selectivity assay with acyl-H3K9 peptide, HDAC1; format: biochemical; settings: at 100 μM
Sequence of HDAC1 (Q13547 whole entry, species assumed): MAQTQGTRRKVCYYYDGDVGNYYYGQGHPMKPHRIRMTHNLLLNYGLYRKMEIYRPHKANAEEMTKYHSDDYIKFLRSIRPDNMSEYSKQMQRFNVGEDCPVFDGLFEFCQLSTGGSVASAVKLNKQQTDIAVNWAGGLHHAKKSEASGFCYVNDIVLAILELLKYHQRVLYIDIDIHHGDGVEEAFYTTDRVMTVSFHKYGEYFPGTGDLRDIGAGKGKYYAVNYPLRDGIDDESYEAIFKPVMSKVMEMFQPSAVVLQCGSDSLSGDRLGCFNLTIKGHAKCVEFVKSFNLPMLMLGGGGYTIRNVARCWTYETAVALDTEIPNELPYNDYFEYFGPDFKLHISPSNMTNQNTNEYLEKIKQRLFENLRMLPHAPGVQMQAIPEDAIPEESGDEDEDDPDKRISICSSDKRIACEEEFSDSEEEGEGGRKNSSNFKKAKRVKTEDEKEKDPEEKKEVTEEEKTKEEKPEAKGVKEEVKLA

HDAC11 [5] = molecular target: T2, HDAC11; test: HDAC11 demyristoylation of myristoyl-SHMT2 peptide in vitro; format: biochemical; settings: read-out: IC50 against HDAC11; myristoyl-SHMT2 peptide substrate
SIRT6 = SIRT6 (Homo sapiens, UniProt Q8N6T7); test: In vitro selectivity assay with acyl-H3K9 peptide, SIRT6; format: biochemical; settings: at 100 μM
Sequence of SIRT6 (Q8N6T7 whole entry, species assumed): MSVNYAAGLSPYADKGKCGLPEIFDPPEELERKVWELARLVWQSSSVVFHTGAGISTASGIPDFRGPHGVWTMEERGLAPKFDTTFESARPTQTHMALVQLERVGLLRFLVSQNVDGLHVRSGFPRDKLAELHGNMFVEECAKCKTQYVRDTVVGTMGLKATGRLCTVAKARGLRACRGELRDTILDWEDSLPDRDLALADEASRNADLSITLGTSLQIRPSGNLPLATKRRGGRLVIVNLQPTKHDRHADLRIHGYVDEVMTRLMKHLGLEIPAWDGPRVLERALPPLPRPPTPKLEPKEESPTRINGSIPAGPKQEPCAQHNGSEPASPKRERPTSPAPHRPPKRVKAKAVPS

SIRT1 = molecular target: T5, SIRT1 (Homo sapiens, UniProt Q96EB6); test: In vitro selectivity assay with acyl-H3K9 peptide, SIRT1; format: biochemical; settings: at 100 μM
T5 sequence (Q96EB6 1-747): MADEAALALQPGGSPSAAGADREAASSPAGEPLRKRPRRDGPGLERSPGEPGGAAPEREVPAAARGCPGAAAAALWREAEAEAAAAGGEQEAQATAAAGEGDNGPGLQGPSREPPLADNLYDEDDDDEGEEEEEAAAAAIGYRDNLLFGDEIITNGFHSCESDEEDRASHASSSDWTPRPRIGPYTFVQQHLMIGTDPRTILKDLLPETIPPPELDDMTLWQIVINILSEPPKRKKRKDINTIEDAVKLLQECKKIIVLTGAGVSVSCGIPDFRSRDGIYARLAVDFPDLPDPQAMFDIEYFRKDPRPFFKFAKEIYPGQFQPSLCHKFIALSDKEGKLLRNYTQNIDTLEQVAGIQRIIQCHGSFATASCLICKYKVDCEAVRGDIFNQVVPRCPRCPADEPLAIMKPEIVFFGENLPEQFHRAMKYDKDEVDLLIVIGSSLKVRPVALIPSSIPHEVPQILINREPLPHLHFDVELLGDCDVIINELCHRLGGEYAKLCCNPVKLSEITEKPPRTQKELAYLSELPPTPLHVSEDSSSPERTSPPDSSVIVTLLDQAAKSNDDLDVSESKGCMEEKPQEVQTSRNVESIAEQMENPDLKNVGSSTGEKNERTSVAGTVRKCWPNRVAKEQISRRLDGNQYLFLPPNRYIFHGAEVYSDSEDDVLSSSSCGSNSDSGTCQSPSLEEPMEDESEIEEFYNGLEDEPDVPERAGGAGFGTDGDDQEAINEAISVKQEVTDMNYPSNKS

[6] = myristoyl-H3K9 peptide substrate, HPLC assay

For CCCCCCCCCCCCCCCCNNC(=O)c1cccs1 [SIS17], the “acetylation level of α-tubulin” value ([1]; up to 50 μM) was “did not affect”, the SIRT3 inhibition (SIRT3) was “did not show significant inhibition” and the IC50 (HDAC11 [2]; read-out: IC50 against HDAC11, myristoyl-H3K9 peptide substrate, HPLC assay) was 830 nM. For the same molecule, the “detection of compound in cell lysate” value [3] was “could readily detect”, the SIRT2 inhibition (SIRT2) was “did not show significant inhibition” and the “acetylation level of histone H3” value ([4]; up to 50 μM) was “did not affect”. The HDAC8 inhibition (HDAC8) was “did not show significant inhibition”, the HDAC4 inhibition (HDAC4) was “did not show significant inhibition” and the HDAC1 inhibition (HDAC1) was “did not show significant inhibition”. The IC50 (HDAC11 [5]) was 270 nM, the SIRT6 inhibition (SIRT6) was “did not show significant inhibition” and the SIRT1 inhibition (SIRT1) was “did not show significant inhibition”.
For O=C(CCCCCCC(=O)Nc1ccccc1)NO [SAHA, Vorinostat], the “acetylation level of α-tubulin” value ([1]; at 1 μM) was “significantly increased”, the “HDAC11 inhibition (in words)” value (HDAC11 [2]; [6]) was “Neither SAHA or UF010 could inhibit HDAC11” and the “acetylation level of histone H3” value ([4]; at 1 μM) was “significantly increased”.
In the case of CCCCCCCCCCCCCCCC(=O)O [palmitic acid], the HDAC11 inhibition (HDAC11 [2]; at 10 μM) is reported as “no inhibition”.
In the case of CC1(C)c2cccc(C(=O)NO)c2CN1c1cnc(C(F)(F)F)cn1 [FT895], the “acetylation level of α-tubulin” value ([1]; up to 50 μM) is reported as “did not affect” and the “acetylation level of histone H3” value ([4]; up to 50 μM) is reported as “did not affect”.
With CCCCNNC(=O)c1ccc(Br)cc1 [UF010] the “HDAC11 inhibition (in words)” value (HDAC11 [2]; [6]) was “Neither SAHA or UF010 could inhibit HDAC11; also recorded: did not inhibit HDAC11”.
